Measurements reported in ChEMBL document CHEMBL1212882, “Phenolic constituents isolated from Fragaria ananassa Duch. inhibit antigen-stimulated degranulation through direct inhibition of spleen tyrosine kinase activation” (Bioorg Med Chem, 2010).
Activity calls are given as the source filed them. No cut-off for these calls is given here.

What was measured:
Assay type in all cases: cell-based
[1] = molecular target: Tyrosine-protein kinase SYK (Rattus norvegicus) (UniProt Q64725); assay: Inhibition of spleen tyrosine kinase in rat RBL-2H3 cells assessed as inhibition of IgE-induced degranulation at 10 to 100 uM after 1 hr by beta-hexosaminidase release assay
Outline: (§1)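 RBL-2H3 cells (2 × 10^4/well) cultured 1 h, then sensitized with anti-DNP IgE 0.45 µg/ml for 24 h. Cells were washed in Siraganian buffer A (PIPES, pH 7.2) and equilibrated in buffer B at 37 °C for 10 min. Compound was added at 37 °C for 30 min, then DNP-BSA 10 µg/ml for 10 min. Supernatant β-hexosaminidase was read with p-nitrophenyl-N-acetyl-β-D-glucosaminide at A405, corrected for direct enzyme inhibition.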

[2] = molecular target: Tyrosine-protein kinase SYK (Rattus norvegicus) (UniProt Q64725); assay: Inhibition of spleen tyrosine kinase in rat RBL-2H3 cells assessed as inhibition of IgE-induced increase of ROS level at 50 uM after 30 mins by FLIPR assay
Outline: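 Sensitized RBL-2H3 cells (5 × 10^4/well) took up 10 µM CM-H2DCFDA for 30 min at 37 °C and were washed twice. Cells were exposed to 50 µM compound for 30 min, then challenged with DNP-BSA 10 µg/ml. DCF fluorescence (ex 490/em 530 nm) was read on a fluorometric imaging plate reader. DPI 200 nM served as control. Means ± SEM, n = 10.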

[3] = molecular target: Tyrosine-protein kinase SYK (Rattus norvegicus) (UniProt Q64725); assay: Inhibition of spleen tyrosine kinase in rat RBL-2H3 cells assessed as inhibition of IgE-induced upregulation of p38 level at 50 uM after 30 mins by Western blotting
Outline: (§2)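 IgE-sensitized RBL-2H3 cells were pretreated 30 min with 50 µM compound and stimulated with DNP-BSA. Lysates were run on SDS-PAGE and transferred to PVDF. Membranes were blocked 1 h in 5% nonfat milk, probed with primary antibody overnight at 4 °C, then HRP secondary antibody 1 h at room temperature. ECL chemiluminescence detection; three independent experiments.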

[4] = molecular target: Tyrosine-protein kinase SYK (Rattus norvegicus) (UniProt Q64725); assay: Inhibition of spleen tyrosine kinase in rat RBL-2H3 cells assessed as inhibition of IgE-induced upregulation of phospholipase 2 level at 50 uM after 30 mins by Western blotting; outline: as §2
[5] = molecular target: Tyrosine-protein kinase SYK (Rattus norvegicus) (UniProt Q64725); assay: Inhibition of spleen tyrosine kinase in rat RBL-2H3 cells assessed as inhibition of IgE-induced upregulation of ERK1/2 level at 50 uM after 30 mins by Western blotting; outline: as §2
[6] = molecular target: Tyrosine-protein kinase SYK (Rattus norvegicus) (UniProt Q64725); assay: Inhibition of spleen tyrosine kinase in rat RBL-2H3 cells assessed as inhibition of IgE-induced upregulation of JNK level at 50 uM after 30 mins by Western blotting; outline: as §2
[7] = molecular target: Tyrosine-protein kinase SYK (Rattus norvegicus) (UniProt Q64725); assay: Inhibition of spleen tyrosine kinase in rat RBL-2H3 cells assessed as inhibition of IgE-induced increase of intracellular calcium level at 50 uM after 30 mins by FLIPR assay
Outline: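 IgE-sensitized RBL-2H3 cells (5 × 10^4/well; anti-DNP IgE 0.45 µg/ml, 24 h) were loaded with Fluo-3AM for 1 h. Cells were washed and held 30 min in loading buffer containing 50 µM compound, then stimulated with DNP-BSA 10 µg/ml. Fluorescence (ex 490/em 530 nm) was recorded on a fluorometric imaging plate reader. Means ± SEM, n = 12.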

[8] = molecular target: Tyrosine-protein kinase SYK (Rattus norvegicus) (UniProt Q64725); assay: Inhibition of spleen tyrosine kinase in rat RBL-2H3 cells assessed as inhibition of IgE-induced upregulation of Lyn level at 50 uM after 30 mins by Western blotting; outline: as §2
[9] = molecular target: Tyrosine-protein kinase SYK (Rattus norvegicus) (UniProt Q64725); assay: Inhibition of spleen tyrosine kinase in rat RBL-2H3 cells assessed as inhibition of IgE-induced upregulation of PI3K/Akt level at 50 uM after 30 mins by Western blotting; outline: as §2
[10] = molecular target: Tyrosine-protein kinase SYK (Rattus norvegicus) (UniProt Q64725); assay: Inhibition of spleen tyrosine kinase in rat RBL-2H3 cells assessed as inhibition of IgE-induced degranulation after 1 hr by beta-hexosaminidase release assay; outline: as §1
[11] = molecular target: Tyrosine-protein kinase SYK (Rattus norvegicus) (UniProt Q64725); assay: Inhibition of spleen tyrosine kinase in rat RBL-2H3 cells assessed as inhibition of IgE-induced upregulation of cPLA2 level at 50 uM after 30 mins by Western blotting; outline: as §2
[12] = molecular target: Tyrosine-protein kinase SYK (Rattus norvegicus) (UniProt Q64725); assay: Inhibition of spleen tyrosine kinase in rat RBL-2H3 cells assessed as inhibition of IgE-induced upregulation of phospholipase Cgamma1 level at 50 uM after 30 mins by Western blotting; outline: as §2

Tyrosine-protein kinase SYK (Rattus norvegicus), sequence (Q64725 whole entry, looked up): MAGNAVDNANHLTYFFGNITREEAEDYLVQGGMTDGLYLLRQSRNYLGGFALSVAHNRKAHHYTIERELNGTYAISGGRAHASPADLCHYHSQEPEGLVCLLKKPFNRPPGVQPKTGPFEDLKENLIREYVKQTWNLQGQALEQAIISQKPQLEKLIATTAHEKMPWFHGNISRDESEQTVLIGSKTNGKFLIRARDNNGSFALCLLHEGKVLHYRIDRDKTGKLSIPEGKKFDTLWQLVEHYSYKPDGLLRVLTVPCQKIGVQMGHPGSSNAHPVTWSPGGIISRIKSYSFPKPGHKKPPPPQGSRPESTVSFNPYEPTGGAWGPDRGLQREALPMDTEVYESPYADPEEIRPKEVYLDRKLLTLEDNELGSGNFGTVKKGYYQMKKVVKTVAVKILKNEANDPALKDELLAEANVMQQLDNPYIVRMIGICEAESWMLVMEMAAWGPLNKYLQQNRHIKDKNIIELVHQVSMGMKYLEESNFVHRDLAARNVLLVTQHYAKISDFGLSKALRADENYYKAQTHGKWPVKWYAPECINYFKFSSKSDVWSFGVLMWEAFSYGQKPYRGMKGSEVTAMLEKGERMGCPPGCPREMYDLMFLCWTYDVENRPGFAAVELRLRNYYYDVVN

inhibition [1]	inhibition [2]	inhibition [3]	inhibition [4]	inhibition [5]	inhibition [6]	inhibition [7]	inhibition [8]	inhibition [9]	inhibition [10]	inhibition [11]	inhibition [12]	Structure (SMILES)
Active	–	–	–	–	–	–	–	–	–	–	–	O=C(/C=C/c1ccccc1)O[C@@H]1O[C@H](CO)[C@@H](O)[C@H](O)[C@H]1O
inactive	–	–	–	–	–	–	–	–	–	–	–	O=C(O)/C=C/c1ccc(O)cc1
–	Active	Active	Active	Active	Active	Active	inactive	Active	Dose-dependent effect	Active	Active	COC(=O)/C=C/c1ccc(O[C@@H]2O[C@H](CO)[C@@H](O)[C@H](O)[C@H]2O)cc1
–	Active	–	Active	–	–	Active	inactive	–	Dose-dependent effect	–	Active	O=C(O)/C=C/c1ccccc1
